ChEMBL document CHEMBL1148410, “Antitumor agents. 3. Design, synthesis, and biological evaluation of new pyridoisoquinolindione and dihydrothienoquinolindione derivatives with potent cytotoxic activity” (J Med Chem, 2004)

Columns and labels:
MCF7 = assay: Concentration required to reduce proliferation of human breast adenocarcinoma (MCF-7) cell line by 50% as determined by the MTT method; assay type: functional, cell-based
Method in brief: (§1)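 Solid-tumour-derived cells (and fibroblasts) were seeded in exponential growth at 5×10^4 cells/mL and allowed to adhere for 16 h before serial drug dilutions were added (DMSO stock 200 μM, diluted in medium). MTT viability was read 4 days later. Untreated controls went through at least three rounds of multiplication. IC50 came from linear regression of % growth versus untreated control, mean of three independent determinations.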

SK-MES-1 = assay: Concentration required to reduce proliferation of human lung squamous carcinoma (SKMES-1) cell line by 50% as determined by the MTT method; assay type: functional, cell-based; method in brief: as §1
DU-145 = assay: Concentration required to reduce proliferation of human prostate carcinoma (DU-145) cell line by 50% as determined by the MTT method; assay type: functional, cell-based; method in brief: as §1
SK-MEL-28 = assay: Concentration required to reduce proliferation of human melanoma (SKMEL-28) cell line by 50% as determined by the MTT method; assay type: functional, cell-based; method in brief: as §1
HepG2 = assay: Concentration required to reduce proliferation of human hepatocellular carcinoma (HepG-2) cell line by 50% as determined by the MTT method; assay type: functional, cell-based; method in brief: as §1
MT4 = assay: Concentration required to reduce proliferation of CD4+ human acute T-lymphoblastic leukemia (MT-4) cell line by 50% as determined by the MTT method; assay type: functional, cell-based
Method in brief: (§2)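 Leukemia/lymphoma cells grown in RPMI 1640 with 10% FCS, 37 °C, humidified 5% CO2. Compounds were dissolved in DMSO (200 μM initial) and serially diluted in medium. Exponentially growing cells were resuspended at 1×10^5 cells/mL with the drug dilutions. Viability was read by MTT after 96 h at 37 °C. Growth was taken as % of untreated controls, and IC50 came from linear regression. Values are the mean of three independent determinations.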

CCRF-SB = assay: Concentration required to reduce proliferation of human acute B-lymphoblastic (CCRF-SB) cell line by 50% as determined by the MTT method; assay type: functional, cell-based; method in brief: as §2
CCRF-CEM = assay: Concentration required to reduce proliferation of CD4+ human acuteT-lymphoblastic leukemia (CCRF-CEM) cell line by 50% as determined by the MTT method; assay type: functional, cell-based; method in brief: as §2
CRL-7065 cell line = assay: Concentration required to reduce proliferation of human foreskin fibroblasts (CRL7065) cell line by 50% as determined by the MTT method; assay type: functional, cell-based; method in brief: as §1
WIL2-NS = assay: Concentration required to reduce proliferation of human splenic B-lymphoblastoid (Wil2-NS) cell line by 50% as determined by the MTT method; assay type: functional, cell-based; method in brief: as §2
KB [1] = assay: Concentration required to reduce proliferation of KB subclones passaged in the presence of doxorubicin 0.09 uM (KBMDR) cell line by 50% as determined by the MTT method; assay type: functional, cell-based; settings: Homo sapiens
Method in brief: (§3)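 Adherent cultures were seeded at 5×10^4 cells/mL, attached for 16 h, then exposed to serial drug dilutions. MTT viability was read after 4 days, with controls completing at least three doublings. IC50 came from linear regression, mean ±SD of three independent determinations.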

KB [2] = assay: Concentration required to reduce proliferation of KB subclones passaged in the presence of vincristine 0.02 uM (KBV20C) cell line by 50% as determined by the MTT method; settings: Homo sapiens
KB [3] = assay: Concentration required to reduce proliferation of KB human nasopharyngeal carcinoma (KBWT) cell line by 50% as determined by the MTT method; assay type: functional, cell-based; method in brief: as §3
KB [4] = assay: Concentration required to reduce proliferation of KB subclones passaged in the presence of etoposide 7 uM (KB7D) cell line by 50% as determined by the MTT method; assay type: functional, cell-based; settings: Homo sapiens; method in brief: as §3

## CCOC(=O)C1=CC2C(=O)c3ncccc3C(=O)C2C(c2ccc(C)cc2)=N1 (stereo not given)
MCF7
  IC50: 1000 nM
SK-MES-1
  IC50: 1000 nM
DU-145
  IC50: 1000 nM
SK-MEL-28
  IC50: 200 nM
HepG2
  IC50: 900 nM
MT4
  IC50: 300 nM
CCRF-SB
  IC50: 90 nM
CCRF-CEM
  IC50: 20 nM
CRL-7065 cell line
  IC50: 70 nM
WIL2-NS
  IC50: 30 nM

## CCOC(=O)C1=CC2C(=O)c3cccnc3C(=O)C2C(c2ccc(OC)cc2)=N1 (stereo not given)
MCF7
  IC50: 900 nM
SK-MES-1
  IC50: 1200 nM
DU-145
  IC50: 1500 nM
SK-MEL-28
  IC50: 1000 nM
HepG2
  IC50: 2000 nM
MT4
  IC50: 1000 nM
CCRF-SB
  IC50: 900 nM
CCRF-CEM
  IC50: 1500 nM
CRL-7065 cell line
  IC50: 1500 nM
WIL2-NS
  IC50: 2100 nM

## CCOC(=O)C1=CC2C(=O)c3cccnc3C(=O)C2C(c2ccc(Cl)cc2)=N1 (stereo not given)
MCF7
  IC50: 500 nM
SK-MES-1
  IC50: 500 nM
DU-145
  IC50: 1500 nM
SK-MEL-28
  IC50: 800 nM
HepG2
  IC50: 2000 nM
MT4
  IC50: 700 nM
CCRF-SB
  IC50: 700 nM
CCRF-CEM
  IC50: 800 nM
CRL-7065 cell line
  IC50: 900 nM
WIL2-NS
  IC50: 2000 nM

## CCOC(=O)C1=CC2C(=O)c3ncccc3C(=O)C2C(c2ccc(N(C)C)cc2)=N1 (stereo not given)
MCF7
  IC50: 1000 nM
SK-MES-1
  IC50: 1000 nM
DU-145
  IC50: 1000 nM
SK-MEL-28
  IC50: 900 nM
HepG2
  IC50: 900 nM
MT4
  IC50: 900 nM
CCRF-SB
  IC50: 900 nM
CCRF-CEM
  IC50: 1200 nM
WIL2-NS
  IC50: 1400 nM

## CCOC(=O)C1(N)CSC2=C1C(=O)c1ncccc1C2=O (stereo not given)
MCF7
  IC50: 200 nM
SK-MES-1
  IC50: 100 nM
DU-145
  IC50: 80 nM
SK-MEL-28
  IC50: 200 nM
HepG2
  IC50: 600 nM
MT4
  IC50: 20 nM
CCRF-SB
  IC50: 10 nM
CCRF-CEM
  IC50: 70 nM
CRL-7065 cell line
  IC50: 90 nM
WIL2-NS
  IC50: 60 nM

## CCOC(=O)C1=CC2C(=O)c3cccnc3C(=O)C2C(c2ccc(N(C)C)cc2)=N1 (stereo not given)
MCF7
  IC50: 1600 nM
SK-MES-1
  IC50: 1800 nM
DU-145
  IC50: 1900 nM
SK-MEL-28
  IC50: 1900 nM
HepG2
  IC50: 2200 nM
MT4
  IC50: 2000 nM
CCRF-SB
  IC50: 2200 nM
CCRF-CEM
  IC50: 2300 nM
WIL2-NS
  IC50: 2500 nM

## CCOC(=O)C1=CC2C(=O)c3cccnc3C(=O)C2C(c2ccc(Br)cc2)=N1 (stereo not given)
MCF7
  IC50: 600 nM
SK-MES-1
  IC50: 500 nM
DU-145
  IC50: 1300 nM
SK-MEL-28
  IC50: 900 nM
HepG2
  IC50: 2300 nM
MT4
  IC50: 700 nM
CCRF-SB
  IC50: 800 nM
CCRF-CEM
  IC50: 1300 nM
CRL-7065 cell line
  IC50: 1300 nM
WIL2-NS
  IC50: 2100 nM

## CCOC(=O)C1=CC2C(=O)c3ncccc3C(=O)C2C(c2ccc([N+](=O)[O-])cc2)=N1 (stereo not given)
KB [1]
  IC50: 300 nM
MCF7
  IC50: 80 nM
KB [2]
  IC50: 200 nM
SK-MES-1
  IC50: 10 nM
DU-145
  IC50: 10 nM
SK-MEL-28
  IC50: 1 nM
KB [3]
  IC50: 80 nM
HepG2
  IC50: 70 nM
MT4
  IC50: 1 nM
CCRF-SB
  IC50: 2 nM
CCRF-CEM
  IC50: 50 nM
WIL2-NS
  IC50: 1 nM
KB [4]
  IC50: 400 nM

## CCOC(=O)C1=CC2C(=O)c3cccnc3C(=O)C2C(c2ccccc2)=N1 (stereo not given)
MCF7
  IC50: 300 nM
SK-MES-1
  IC50: 300 nM
DU-145
  IC50: 1000 nM
SK-MEL-28
  IC50: 800 nM
HepG2
  IC50: 1000 nM
MT4
  IC50: 700 nM
CCRF-SB
  IC50: 600 nM
CCRF-CEM
  IC50: 700 nM
WIL2-NS
  IC50: 1000 nM
